Results: ChEMBL document CHEMBL2401613, “Benzofused hydroxamic acids: useful fragments for the preparation of histone deacetylase inhibitors. Part 1: hit identification” (Bioorg Med Chem Lett, 2013)
In brackets after ≈: the same amount, converted by molar mass. One block for each molecule: values may come before it.

How the values were obtained:
[1] = target: T1, Histone deacetylase (Homo sapiens) (UniProt Q13547+O15379+Q9UBN7+Q92769+Q9UQL6+Q8WUI4+Q9BY41+Q96DB2+P56524+Q9UKV0+Q969S8); assay: Inhibition of HDAC (unknown origin) at 1 uM; format: protein assay
Summary of the method: (§1)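 HeLa nuclear extract HDAC incubated with an acetylated-lysine substrate and inhibitor. Deacetylated substrate mixed with developer gives a fluorophore, read at ex/em 335/460 nm. Two-point screen at 0.1 and 1.0 µM, expressed as % inhibition. Triplicate determinations, averaged.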

[2] = target: T1, Histone deacetylase (Homo sapiens); assay: Inhibition of HDAC (unknown origin) at 0.1 uM; format: protein assay; summary of the method: as §1
[3] = test system: HCT-116; assay: Cytotoxicity against human HCT116 cells after 5 days by Alamar Blue assay; format: functional, cell-based; conditions: HCT-116, 120 h
Summary of the method: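 Colon cancer HCT-116 cells were seeded in complete medium, and inhibitors were added after 24 h at 0.1–100 µM in quadruplicate. After 5 days, Alamar Blue was added and plates were incubated a further 4 h. Fluorescence was read at ex 530/em 590 nm. IC50 is the concentration giving 50% inhibition of proliferation.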

[4] = Aqueous solubility of the compound at pH 7.4; format: physicochemical
[5] = target: Histone deacetylase; assay: Inhibition of HDAC in human HeLa cells assessed as deacetylation of substrate by fluorescence plate reader analysis; format: cell-based
Summary of the method: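 Enzyme source: HeLa cell nuclear extract (partially purified HDAC). Extract incubated with an acetylated-lysine substrate in the presence of inhibitor; a developer then releases a fluorophore from the deacetylated substrate, read at ex/em 335/460 nm. IC50 is the concentration giving 50% inhibition of enzymatic activity, from triplicate runs averaged. SAHA and LAQ-xx were positive controls.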

[6] = test system: HCT-116; assay: Antitumor activity against human HCT116 cells xenografted in CD1 mouse assessed as reduction in tumor volume at 50 mg/kg, po; format: functional; set-up: scale not given: the % may be the effect or the level left
Summary of the method: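 Female CD1 nude (nu/nu) athymic mice were dosed orally at 50 and 100 mg/kg for 21 days, n = 4 per group. Vehicle control was 0.5% CMC at 10 mL/kg. Read-out was tumor volume inhibition (TVI).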

Structure (SMILES): O=C(Cc1ccccn1)Nc1ccc2sc(C(=O)NO)cc2c1
- inhibition [1]: 74%
- solubility [4]: 4 µg/mL (≈ 12.2 µM)
- inhibition [2]: 39%

Structure (SMILES): O=C(NO)c1cc2ccc(COc3ccc(F)cc3)cc2s1
- inhibition [1]: 31%
- inhibition [2]: < 20%

Structure (SMILES): O=C(NCc1ccc2cc(C(=O)NO)sc2c1)c1ccco1
- inhibition [1]: 92%
- inhibition [2]: 89%
- IC50 [3]: 70 nM

Structure (SMILES): O=C(NO)c1cc2cccc(C(F)(F)F)c2s1
- IC50 [5]: 9190 nM

Structure (SMILES): O=C(NO)c1cc2ccc(CSc3ccc(F)cc3)cc2s1
- inhibition [1]: 24%
- inhibition [2]: < 20%

Structure (SMILES): O=C(NO)c1csc2ccccc12
- IC50 [5]: 76130 nM

Structure (SMILES): O=C(NO)c1cc2ccsc2s1
- IC50 [5]: 1080 nM

Structure (SMILES): O=C(Cc1ncc[nH]1)Nc1ccc2cc(C(=O)NO)sc2c1
- inhibition [1]: 78%
- inhibition [2]: 24%

Structure (SMILES): O=C(Cc1ccncc1)Nc1ccc2sc(C(=O)NO)cc2c1
- inhibition [1]: 78%
- solubility [4]: 4 µg/mL (≈ 12.2 µM)
- inhibition [2]: 49%
- IC50 [3]: 8600 nM

Structure (SMILES): Cc1ccc2cc(C(=O)NO)sc2c1
- IC50 [5]: 1760 nM

Structure (SMILES): O=C(NO)c1cc2sccc2s1
- IC50 [5]: 557 nM

Structure (SMILES): Cc1cc2sc(C(=O)NO)cc2cc1O
- IC50 [5]: 989 nM

Structure (SMILES): N#Cc1cc2ccc(NC(=O)[C@H](N)c3ccccc3)cc2s1
- inhibition [1]: < 20%
- inhibition [2]: < 20%

Structure (SMILES): COc1ccc(CC(=O)Nc2ccc3cc(C(=O)NO)sc3c2)cc1
- inhibition [1]: 84%
- inhibition [2]: 75%
- IC50 [3]: 490 nM

Structure (SMILES): COc1cccc2sc(C(=O)NO)cc12
- IC50 [5]: 3790 nM

Structure (SMILES): O=C(NO)c1cc2cccc(Cl)c2s1
- IC50 [5]: 2910 nM

Structure (SMILES): O=C(NO)c1cc2ccc(CN3CCc4ccccc4C3)cc2s1
- inhibition [1]: 83%
- inhibition [2]: 53%
- IC50 [3]: 1300 nM

Structure (SMILES): COc1cc2cc(C(=O)NO)sc2cc1C
- IC50 [5]: 1350 nM

Structure (SMILES): O=C(NO)c1cc2ccccc2s1
- IC50 [5]: 2170 nM

Structure (SMILES): CN(C)c1ccc(CC(=O)Nc2ccc3cc(C(=O)NO)sc3c2)cc1
- inhibition [1]: 82%
- inhibition [2]: 57%
- IC50 [3]: 500 nM

Structure (SMILES): O=C(NCc1ccc2cc(C(=O)NO)sc2c1)c1cccnc1
- inhibition [1]: 84%
- inhibition [2]: 72%
- IC50 [3]: 730 nM

Structure (SMILES): Cc1ccc2cc(C(=O)NO)sc2c1F
- IC50 [5]: 458 nM

Structure (SMILES): O=C(Cc1cccnc1)Nc1ccc2sc(C(=O)NO)cc2c1
- solubility [4]: 4 µg/mL (≈ 12.2 µM)
- inhibition [2]: 49%
- IC50 [3]: 17000 nM

Structure (SMILES): O=C(Cc1ccc2c(c1)OCO2)Nc1ccc2cc(C(=O)NO)sc2c1
- inhibition [1]: 78%
- inhibition [2]: 55%

Structure (SMILES): O=C(NO)c1cc2c(Cl)cccc2s1
- IC50 [5]: 11630 nM

Structure (SMILES): CN(C)CCCC(=O)Nc1ccc2cc(C(=O)NO)sc2c1
- inhibition [1]: 79%
- solubility [4]: 1310 µg/mL (≈ 4080 µM)
- inhibition [2]: 50%
- IC50 [3]: 2400 nM

More lines, main results first:

- inhibition [1]: 91%
- inhibition [2]: 77%
Structure (SMILES): O=C(NO)c1cc2ccc(CN(CCO)C(=O)Nc3ccccc3)cc2s1
- IC50 [3]: 1400 nM

- inhibition [1]: 78%
- solubility [4]: 4 µg/mL (≈ 12.2 µM)
- inhibition [2]: 59%
Structure (SMILES): O=C(Cc1ccccn1)Nc1ccc2cc(C(=O)NO)sc2c1
- IC50 [3]: 480 nM

- inhibition [1]: 76%
- solubility [4]: 4 µg/mL (≈ 11.8 µM)
- inhibition [2]: 42%
Structure (SMILES): O=C(CCc1ccccc1)Nc1ccc2cc(C(=O)NO)sc2c1
- IC50 [3]: 2600 nM

- inhibition [1]: 78%
- inhibition [2]: 44%
Structure (SMILES): N[C@H](CCc1ccccc1)C(=O)Nc1ccc2cc(C(=O)NO)sc2c1
- IC50 [3]: 320 nM

- inhibition [1]: 87%
- inhibition [2]: 73%
Structure (SMILES): O=C(Cc1ccsc1)Nc1ccc2cc(C(=O)NO)sc2c1
- IC50 [3]: 110 nM

- inhibition [1]: 79%
- solubility [4]: 4 µg/mL (≈ 13.4 µM)
- inhibition [2]: 58%
Structure (SMILES): O=C(NO)c1cc2ccc(NCc3ccccc3)cc2s1
- IC50 [3]: 1300 nM

- inhibition [1]: 80%
- inhibition [2]: 52%
Structure (SMILES): O=C(NO)c1cc2ccc(CN(CCO)Cc3ccccc3)cc2s1
- IC50 [3]: 830 nM

- inhibition [1]: 81%
- inhibition [2]: 54%
Structure (SMILES): N[C@@H](Cc1ccccc1)C(=O)Nc1ccc2cc(C(=O)NO)sc2c1
- IC50 [3]: 5000 nM

- inhibition [1]: 83%
- inhibition [2]: 65%
Structure (SMILES): COc1cccc(CC(=O)Nc2ccc3cc(C(=O)NO)sc3c2)c1
- IC50 [3]: 600 nM

- inhibition [1]: 68%
- solubility [4]: 4 µg/mL (≈ 13.4 µM)
- inhibition [2]: 28%
Structure (SMILES): O=C(NO)c1cc2cc(NCc3ccccc3)ccc2s1

- inhibition [1]: 73%
- solubility [4]: 4 µg/mL (≈ 12.8 µM)
- inhibition [2]: 32%
Structure (SMILES): O=C(NO)c1cc2ccc(NCCc3ccccc3)cc2s1

- inhibition [1]: 58%
- inhibition [2]: 22%
Structure (SMILES): O=C(NO)c1cc2ccc(COc3ccccc3F)cc2s1

- inhibition [1]: 87%
- inhibition [2]: 93%
Structure (SMILES): O=C(NCc1ccc2cc(C(=O)NO)sc2c1)c1ccccc1
- IC50 [3]: 250 nM

- inhibition [1]: 68%
- inhibition [2]: 23%
Structure (SMILES): O=C(NO)c1cc2ccc(COc3cccc(F)c3)cc2s1

- inhibition [1]: 63%
- solubility [4]: 4 µg/mL (≈ 11.3 µM)
- inhibition [2]: 21%
Structure (SMILES): CN(C(=O)CCc1ccccc1)c1ccc2cc(C(=O)NO)sc2c1

- inhibition [1]: 76%
- inhibition [2]: 53%
Structure (SMILES): O=C(NO)c1cc2ccc(CN(CCO)c3ccccc3)cc2s1
- IC50 [3]: 1700 nM

- inhibition [1]: 85%
- inhibition [2]: 69%
Structure (SMILES): N[C@H](C(=O)Nc1ccc2cc(C(=O)NO)sc2c1)c1ccccc1
- IC50 [3]: 770 nM

- inhibition [1]: 83%
- solubility [4]: 4 µg/mL (≈ 12.2 µM)
- inhibition [2]: 62%
Structure (SMILES): O=C(Cc1cccnc1)Nc1ccc2cc(C(=O)NO)sc2c1
- IC50 [3]: 3000 nM

- inhibition [1]: 82%
- solubility [4]: 4 µg/mL (≈ 12.3 µM)
- inhibition [2]: 48%
Structure (SMILES): O=C(Cc1ccccc1)Nc1ccc2sc(C(=O)NO)cc2c1
- IC50 [3]: 1300 nM

- inhibition [1]: 84%
- solubility [4]: 4 µg/mL (≈ 12.2 µM)
- inhibition [2]: 66%
Structure (SMILES): O=C(Cc1ccncc1)Nc1ccc2cc(C(=O)NO)sc2c1
- IC50 [3]: 1800 nM

- inhibition [1]: 88%
- inhibition [2]: 60%
Structure (SMILES): O=C(Cc1ccccc1)NCc1ccc2cc(C(=O)NO)sc2c1
- IC50 [3]: 1200 nM

- inhibition [1]: 81%
- inhibition [2]: 54%
Structure (SMILES): COc1ccccc1CC(=O)Nc1ccc2cc(C(=O)NO)sc2c1
- IC50 [3]: 550 nM

- inhibition [1]: 69%
- solubility [4]: 4 µg/mL (≈ 11.8 µM)
- inhibition [2]: 28%
Structure (SMILES): O=C(CCc1ccccc1)Nc1ccc2sc(C(=O)NO)cc2c1

- inhibition [1]: 85%
- inhibition [2]: 71%
Structure (SMILES): N[C@@H](CCc1ccccc1)C(=O)Nc1ccc2cc(C(=O)NO)sc2c1
- IC50 [3]: 3400 nM

- inhibition [1]: 85%
- solubility [4]: 4 µg/mL (≈ 12.3 µM)
- inhibition [2]: 71%
Structure (SMILES): O=C(Cc1ccccc1)Nc1ccc2cc(C(=O)NO)sc2c1
- Activity [6]: 26%
- IC50 [3]: 100 nM

- inhibition [1]: 67%
- solubility [4]: 4 µg/mL (≈ 11.3 µM)
- inhibition [2]: 27%
Structure (SMILES): CN(C(=O)CCc1ccccc1)c1ccc2sc(C(=O)NO)cc2c1

- inhibition [1]: 77%
- inhibition [2]: 41%
Structure (SMILES): N[C@H](Cc1ccccc1)C(=O)Nc1ccc2cc(C(=O)NO)sc2c1
- IC50 [3]: 340 nM

- inhibition [1]: 85%
- inhibition [2]: 70%
Structure (SMILES): N[C@@H](C(=O)Nc1ccc2cc(C(=O)NO)sc2c1)c1ccccc1
- IC50 [3]: 500 nM

- inhibition [1]: 61%
- solubility [4]: 4 µg/mL (≈ 12.8 µM)
- inhibition [2]: 28%
Structure (SMILES): O=C(NO)c1cc2cc(NCCc3ccccc3)ccc2s1
